Data on 11 compounds can be found in ChEMBL document CHEMBL1145239 (Bioorg Med Chem Lett, 2005).

pIC50: −log10 of the molar value.

Dipeptidyl peptidase 4, sequence (P14740 whole entry): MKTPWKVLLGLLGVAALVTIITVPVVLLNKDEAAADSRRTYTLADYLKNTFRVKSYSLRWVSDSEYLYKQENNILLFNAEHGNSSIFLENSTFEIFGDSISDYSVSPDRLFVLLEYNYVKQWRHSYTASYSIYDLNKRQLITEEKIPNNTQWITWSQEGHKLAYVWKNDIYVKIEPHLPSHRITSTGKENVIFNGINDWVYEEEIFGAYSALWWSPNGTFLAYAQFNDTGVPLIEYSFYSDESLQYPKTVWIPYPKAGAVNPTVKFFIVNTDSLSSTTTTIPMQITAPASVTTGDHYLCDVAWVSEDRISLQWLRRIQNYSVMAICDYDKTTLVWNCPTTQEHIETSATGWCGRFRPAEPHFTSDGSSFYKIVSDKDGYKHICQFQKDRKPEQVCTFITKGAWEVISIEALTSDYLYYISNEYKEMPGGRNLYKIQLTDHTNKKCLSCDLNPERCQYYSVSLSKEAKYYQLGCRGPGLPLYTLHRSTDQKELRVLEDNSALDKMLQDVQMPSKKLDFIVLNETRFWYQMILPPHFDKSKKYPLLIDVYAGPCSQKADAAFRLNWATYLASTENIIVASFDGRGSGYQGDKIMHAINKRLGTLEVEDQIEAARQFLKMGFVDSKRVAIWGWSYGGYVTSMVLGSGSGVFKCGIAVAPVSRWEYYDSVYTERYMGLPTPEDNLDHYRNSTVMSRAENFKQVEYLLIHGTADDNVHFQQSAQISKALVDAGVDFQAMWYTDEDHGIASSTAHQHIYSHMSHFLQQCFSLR

The target in the experiment is Dipeptidyl peptidase 4 (Rattus norvegicus, UniProt P14740). Kind of experiment: Inhibitory concentration against rat dipeptidylpeptidase IV. The essentials:
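DPP-IV activity in rat plasma (10-fold diluted) by fluorescence with Gly-Pro-MCA substrate (100 µmol/L solution added); buffer PBS with 0.003% Brij-35. Inhibitor at various concentrations, room temperature, 60 min. Inhibition relative to solvent control; IC50 by logistic analysis.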
For orientation: pIC50 means the negative decadic logarithm of the IC50, by convention in mol/L. High values mean a low IC50, low ones a high IC50. Regarding `N#C[C@@H]1CCCN1C(=O)[C@@H]1C[C@H](N)CN1`, the pIC50 was 8.04.

As to `N#C[C@@H]1CCCN1C(=O)[C@@H]1C[C@H](NC2CCCCC2)CN1`, the pIC50 was 8.44.

With `N#C[C@@H]1CCCN1C(=O)[C@@H]1C[C@H](NS(=O)(=O)c2ccccc2)CN1`, the pIC50 was 8.41.

Turning to `N#C[C@@H]1CCCN1C(=O)[C@@H]1C[C@H](NCCc2ccccc2)CN1`, the pIC50 is 8.82.

Consider `COc1ccc(N[C@@H]2CN[C@H](C(=O)N3CCC[C@H]3C#N)C2)cc1`, for which the pIC50 was 9.55.

With `N#C[C@@H]1CCCN1C(=O)[C@@H]1C[C@H](NCc2ccccc2)CN1`, the pIC50 was 8.52.

The compound `N#Cc1ccc(N[C@@H]2CN[C@H](C(=O)N3CCC[C@H]3C#N)C2)cc1C#N` showed a pIC50 of 9.77.

The compound `N#Cc1ccc(N[C@@H]2CN[C@H](C(=O)N3CCC[C@H]3C#N)C2)cc1` showed a pIC50 of 9.59.

In the case of `N#C[C@@H]1CCCN1C(=O)[C@@H]1C[C@H](NC(=O)Nc2ccccc2)CN1`, the pIC50 was 8.96.

Regarding `COc1ccc(N[C@@H]2CN[C@H](C(=O)N3CCC[C@H]3C#N)C2)cc1OC`, the pIC50 is 9.62.

`N#C[C@@H]1CCCN1C(=O)[C@@H]1C[C@H](NC(=O)c2ccccc2)CN1` showed a pIC50 of 8.42.
